EBI2 antag = EBI2 receptor antagonists, beta-arrestin recruitment, primary screen, cell-based, luminescence, 7a,25-OHC stimulation, uHTS; hit rate 0.81% among 360,000; 7a,25-OHC stimulated; inhibition, % at 5 µM; AID 651636, 2012; G-protein coupled receptor 183 (Homo sapiens), P32249; in the data active = inhibition above about 38%;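 note: enzyme fragment complementation signal reports receptor beta-arrestin coupling in cells; 0% = agonist plus DMSO wells and 100% = wells without agonist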
Target sequence (P32249 whole entry, looked up, the tested form may be a part): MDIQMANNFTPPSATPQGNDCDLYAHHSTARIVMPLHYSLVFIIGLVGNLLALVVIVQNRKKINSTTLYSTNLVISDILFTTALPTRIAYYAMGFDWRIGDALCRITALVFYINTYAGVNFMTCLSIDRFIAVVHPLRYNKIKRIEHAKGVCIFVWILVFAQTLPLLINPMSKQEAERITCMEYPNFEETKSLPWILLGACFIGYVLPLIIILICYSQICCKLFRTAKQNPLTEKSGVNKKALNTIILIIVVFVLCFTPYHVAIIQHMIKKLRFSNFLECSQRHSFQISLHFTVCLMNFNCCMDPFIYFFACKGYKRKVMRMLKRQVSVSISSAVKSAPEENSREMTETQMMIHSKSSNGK
MPTP inh = mitochondrial permeability transition pore inhibitors, primary screen, biochemical, isolated mouse mitochondria, absorbance; AID 602449, 2012; hit rate 1.4% among 360,000; inhibition, % at 10 µM; Ca2+ swelling absorbance, 30 min;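 active = inhibition of 50% or more, scaled per plate between neutral and stimulator controls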;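 note: 0% = DMSO wells given calcium and 100% = 1 mM EGTA wells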
GRIN3A LBD mod = binders of NR3A ligand-binding domain, primary screen, biophysical, differential scanning fluorimetry, uHTS | Glutamate receptor ionotropic, NMDA 3A (GRIN3A) ligand-binding domain | NR3A LBD differential scanning fluorimetry, Tm shift; 0% = protein alone, 100% = glycine-bound protein | Tm shift relative to glycine control, % at 25 µM | hit rate 2.5% among 340,000 | AID 1259313, 2017;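 active = melting temperature shift of at least 10% of the positive control shift, at one fixed dose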
SENP1 inh = human SENP1 catalytic domain inhibitors, primary screen, biochemical, FRET, uHTS. inhibition, % at 10 µM. hit rate 0.21% among 360,000. Sentrin-specific protease 1 (Homo sapiens), Q9P0U3. recombinant SENP1 catalytic domain, CyPet-SUMO1-YPet FRET cleavage;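 active = inhibition at least 30% at 10 µM, raw YFP signal under a set limit, fluorescence ratio 0.5 to 1.5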;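 note: 0% = enzyme with DMSO and 100% = no enzyme wells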
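Test system: human SENP1 catalytic domain; medium: Tris pH 8 buffer plus EDTA, NaCl, BME, BSA, NP40, catalase; incubation: 50 min reaction at room temperature; technique: FRET, CFP and YFP emission; controls: no-enzyme low control and enzyme-plus-DMSO high control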
The depositor's hits bear a star; · = no result shown; ! = not confirmed by another sample. Sampled rows, rich in hits. Any-hit rate of the full collection: about 4.4%.

SMILES	EBI2 antag	MPTP inh	GRIN3A LBD mod	SENP1 inh
Nc1nc(CSC(=S)N2CCN(c3ccccc3)CC2)nc(Nc2ccc(F)cc2)n1	14	-1	25*	2
COc1ccc([C@H]2CC(=O)C=C(c3cc(C(F)(F)F)cc(C(F)(F)F)c3)C2)cc1	35	6	-1	1
O=C1NCCCc2c1no[n+]2[O-]	4	-2	11*	0
Cn1ncc2c(N3CCC(Cc4ccccc4)CC3)ncnc21	8	13	-4	1
O=C(Cn1nnc(-c2ccncc2)n1)NCCc1ccccc1	-3	0	0	-13
CCOC(=O)c1c(NC(=O)c2ccc(S(=O)(=O)N3CCOCC3)cc2)sc2c1CCN(C)C2	0	-1	-1	-19
CCOc1ccc(/C=C(\C#N)C(=O)NCC2CCCO2)cc1OCC (stereo unspecified)	-13	0	13*	2
O=C(Cc1cccc2ccccc12)NCC(=O)Nc1ccccc1F	-2	0	-2	-10
CC(=O)Nc1ccc(C2CC(c3ccc(Cl)cc3)=NN2c2ccccc2)cc1 (stereo unspecified)	12	1	15*	-26
COc1ccc2c(n1)Sc1nc3ccccc3nc1N2	-10	2	34*	-22
COc1ccc(NS(=O)(=O)c2cc([N+](=O)[O-])ccc2NN=Cc2ccccc2OCC(=O)O)cc1	13	3	40*	-22
Cc1cccc(-n2ncc3c(Nc4ccc(F)cc4)ncnc32)c1	19	5	24*	2
CCOc1ccc(NC(=O)Cn2nnc(-c3ccccc3NC(=O)c3cccs3)n2)cc1	-3	8	15*	2
Cc1c(Cl)cccc1NC(=S)N1CCc2ccccc2C1	6	5	-6	0
CCCCc1nc(N2CCOCC2)c(C#N)c2c1COC(C)(C)C2	11	-2	15*	-2
CC1=C(C(=O)N(C(C)C)C(C)C)CC(CC(=O)NCCCN(C)C)C(=O)N1CCCN1CCCC1=O (stereo unspecified)	-8	-1	·	4
c1ccc(CN=C2CCCc3ccccc3N2)cc1	-4	-1	·	3
CC(=O)Nc1sc(NC(=O)c2ccccc2)nc1-c1cccs1	0	0	18*	3
COC(c1ccccc1)c1nnc(CCC(=O)N(C)Cc2cccc(-n3cccn3)c2)o1 (stereo unspecified)	1	0	0	0
COc1cc(/C=N/Nc2ncnc3sc4c(c23)CCC4)ccc1O	19	0	29*	-6
Cc1ccc(NC(=O)c2cc3c(s2)CCCC3)cc1S(=O)(=O)Nc1ccccc1Cl	13	41	18*	2
CC(C)NC(=O)N(C)C[C@H]1Oc2ccc(NC(=O)CCC(F)(F)F)cc2C(=O)N([C@H](C)CO)C[C@@H]1C	-8	0	13*	-2
COc1ccc(-c2nc(-c3ccccc3)nc(N3CCN(C)CC3)c2C#N)cc1	17	-3	-2	3
COc1ccc(NC(=S)Nc2ccccc2C(F)(F)F)cc1	34	0	-49	5
CCCS(=O)(=O)NC(=O)C1(C)CCCN(C(=O)c2cccnc2Oc2ccccc2)C1 (stereo unspecified)	2	0	·	-3
Nc1nc(CSC(=S)N2CCOCC2)nc(Nc2ccccc2)n1	-8	1	-1	-1
CC1CCCCN1c1nnc(NC(=O)c2cc(-c3ccc(Br)cc3)on2)s1 (stereo unspecified)	2	0	-10	0
Cc1ccc([C@H]2C[C@@H](n3cc(C4CC4)nn3)[C@H](O)CN2CC2CCCCC2)cc1	10	-2	·	-1
O=C(C1CCCO1)N1CCN(C(=S)Nc2cc(F)cc(F)c2)CC1 (stereo unspecified)	-8	2	2	-1

Assay outcomes as filed in PubChem.
